This is an account of results in ChEMBL document CHEMBL3576822 (J Med Chem, 2015).

pEC50, pIC50: −log10 of the molar value. The source made the active and inactive calls. The calls are words filed in the database; no cut-off is given here. Residues, ends and D or L forms follow the SMILES beside them. A value given as a limit tells only on which side of the number the result lay.

Experiment [1] concerns Mus musculus. Description: Effect on food intake in diet-induced obese C57BL/6JRj mouse at 500 nM/kg, sc. The class given is functional, organism-based. Put shortly:
(§1)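 Freely fed diet-induced obese mice, saline control group; single acute dose, SC at 500 nM/kg or IP at 50, 100 or 250 nM/kg; cumulative food intake and body weight recorded.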

Experiment [2] relates to Mus musculus. Description: Effect on body weight in diet-induced obese C57BL/6JRj mouse at 500 nM/kg, sc. The experiment is classed as functional, organism-based. Put shortly: as §1
The subject of experiment [3] is Mus musculus. Kind of experiment: Effect on food intake in diet-induced obese C57BL/6JRj mouse at 50 to 250 nM/kg, ip. The experiment is classed as functional, organism-based. Put shortly:
as §1

In experiment [4] the test system is Mus musculus. Description: Effect on body weight in diet-induced obese C57BL/6JRj mouse at 50 to 250 nM/kg, ip. The experiment is classed as functional, organism-based. Put shortly: as §1
Experiment [5] has as its system Mus musculus. Description: Decrease in food intake in diet-induced obese C57BL/6JRj mouse at 0.25 nM/h, sc administered via osmotic minipumps daily for 14 days. The experiment is classed as functional, organism-based.
For experiment [6], the target named is T1, Growth hormone secretagogue receptor type 1 (Homo sapiens, UniProt Q92847). Description: Inverse agonist activity at human GHSR1a receptor expressed in COS-7 cells assessed as inositol phosphate accumulation after 2 hrs by anion exchange chromatography. The class given is functional, cell-based.
T1 sequence (Q92847 whole entry): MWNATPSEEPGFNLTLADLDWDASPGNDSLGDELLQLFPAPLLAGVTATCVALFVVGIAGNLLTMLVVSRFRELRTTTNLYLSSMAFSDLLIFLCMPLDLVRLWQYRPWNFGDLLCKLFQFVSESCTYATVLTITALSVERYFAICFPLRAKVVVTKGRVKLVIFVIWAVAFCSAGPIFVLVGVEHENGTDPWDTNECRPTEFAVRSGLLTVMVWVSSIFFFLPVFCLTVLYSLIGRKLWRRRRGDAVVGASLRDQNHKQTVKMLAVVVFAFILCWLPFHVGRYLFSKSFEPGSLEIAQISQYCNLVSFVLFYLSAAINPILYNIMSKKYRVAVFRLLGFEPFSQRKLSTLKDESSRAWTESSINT
Experiment [7] has as its target T1, Growth hormone secretagogue receptor type 1. Description: Inverse agonist activity at human GHSR1a receptor expressed in COS-7 cells assessed as inositol phosphate accumulation after 2 hrs by anion exchange chromatography relative to control. The class given is functional, cell-based.
Experiment [8] addresses T2, Neuropeptide Y receptor type 2 (Homo sapiens, UniProt P49146).
T2 sequence (P49146 whole entry): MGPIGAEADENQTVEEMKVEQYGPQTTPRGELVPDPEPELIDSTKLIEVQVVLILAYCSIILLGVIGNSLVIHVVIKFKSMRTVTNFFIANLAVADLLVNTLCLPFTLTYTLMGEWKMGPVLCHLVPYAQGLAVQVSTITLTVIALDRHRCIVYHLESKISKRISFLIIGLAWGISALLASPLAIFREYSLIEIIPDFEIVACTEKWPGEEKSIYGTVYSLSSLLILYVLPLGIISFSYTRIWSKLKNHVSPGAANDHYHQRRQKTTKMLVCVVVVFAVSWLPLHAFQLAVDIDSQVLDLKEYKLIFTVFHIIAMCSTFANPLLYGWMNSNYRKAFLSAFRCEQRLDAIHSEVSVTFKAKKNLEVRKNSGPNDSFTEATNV
Description: Agonist activity at human neuropeptide Y Y2 receptor expressed in COS-7 cells cotransfected with chimeric Gi/q protein assessed as inositol phosphate accumulation after 2 hrs by anion exchange chromatography. The class given is functional, cell-based. Put shortly: (§2)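 Inositol phosphate turnover in COS-7 cells stably co-expressing human Y2 receptor and chimeric Gi/q protein; concentration-response curves, responses as % of maximum Y2 activity; SEM over two biological replicates.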

In experiment [9] the target is T3, Neuropeptide Y receptor type 2 (Homo sapiens) (UniProt P49146).
T3 sequence (whole entry): T2 sequence (P49146 whole entry)
Kind of experiment: Agonist activity at human neuropeptide Y Y2 receptor expressed in COS-7 cells cotransfected with chimeric Gi/q protein assessed as inositol phosphate accumulation after 2 hrs by anion exchange chromatography relative to control. The experiment is classed as functional, cell-based. Put shortly: as §2

Experiment [10] has as its target T1, Growth hormone secretagogue receptor type 1. Description: Displacement of [125I]ghrelin from human eYFP-fused ghrelin receptor expressed in COS7 cells after 75 mins by competitive receptor binding assay. The class given is cell-based, COS-7.
Experiment [11] has as its target T2, Neuropeptide Y receptor type 2. Description: Displacement of [125I]PYY from human neuropeptide Y Y2 receptor expressed in HEK293 cells cotransfected with eYFP fusion protein after 2 hrs by competitive receptor binding assay. The experiment is classed as cell-based. Put shortly: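 Competitive binding against 125I-PYY in HEK-293 cells stably expressing human Y2 receptor; concentration-response curves.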
Background: Displacement assays read how much labelled ligand stays bound in the presence of the test substance.

Experiment [12] deals with T4, Neuropeptide Y receptor type 1 (Homo sapiens) (UniProt P25929).
T4 sequence (whole entry): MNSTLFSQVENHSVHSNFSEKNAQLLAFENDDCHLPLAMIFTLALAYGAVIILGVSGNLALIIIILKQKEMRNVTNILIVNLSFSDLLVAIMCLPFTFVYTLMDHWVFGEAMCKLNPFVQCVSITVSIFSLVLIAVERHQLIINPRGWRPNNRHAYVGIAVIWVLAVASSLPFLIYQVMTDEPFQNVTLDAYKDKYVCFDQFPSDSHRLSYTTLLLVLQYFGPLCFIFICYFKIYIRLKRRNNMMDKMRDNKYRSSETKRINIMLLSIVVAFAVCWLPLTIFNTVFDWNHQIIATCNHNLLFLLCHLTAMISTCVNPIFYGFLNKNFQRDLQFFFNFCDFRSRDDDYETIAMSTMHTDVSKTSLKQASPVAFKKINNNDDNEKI
Description: Agonist activity at human neuropeptide Y Y1 receptor expressed in COS-7 cells cotransfected with chimeric Gi/q protein assessed as inositol phosphate accumulation at 1 uM after 2 hrs by anion exchange chromatography. The class given is functional, cell-based. Put shortly: (§3)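 COS-7 cells stably co-expressing the corresponding human Y receptor plus a chimeric Gi/q protein; single high concentration tested in inositol phosphate accumulation; response as % of NPY response at each receptor; SEM over two biological replicates.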

The target of experiment [13] is Neuropeptide Y receptor type 4 (Homo sapiens) (UniProt P50391). Description: Agonist activity at human neuropeptide Y Y4 receptor expressed in COS-7 cells cotransfected with chimeric Gi/q protein assessed as inositol phosphate accumulation at 1 uM after 2 hrs by anion exchange chromatography. The class given is functional, cell-based. Put shortly:
as §3

In experiment [14] the target is T5, Neuropeptide Y receptor type 5 (Homo sapiens) (UniProt Q15761).
T5 sequence (whole entry): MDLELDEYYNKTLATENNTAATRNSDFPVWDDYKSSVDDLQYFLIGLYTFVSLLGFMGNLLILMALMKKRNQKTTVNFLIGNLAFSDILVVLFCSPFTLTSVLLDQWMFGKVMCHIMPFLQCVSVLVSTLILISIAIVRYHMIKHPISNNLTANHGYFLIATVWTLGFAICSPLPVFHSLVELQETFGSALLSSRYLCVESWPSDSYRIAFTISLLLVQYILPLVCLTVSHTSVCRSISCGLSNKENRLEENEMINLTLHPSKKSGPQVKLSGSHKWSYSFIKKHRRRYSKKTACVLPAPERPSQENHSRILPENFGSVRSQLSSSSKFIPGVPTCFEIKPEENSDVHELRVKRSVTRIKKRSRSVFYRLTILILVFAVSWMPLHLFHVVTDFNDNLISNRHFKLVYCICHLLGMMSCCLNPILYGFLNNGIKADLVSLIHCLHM
Kind of experiment: Agonist activity at human neuropeptide Y Y5 receptor expressed in COS-7 cells cotransfected with chimeric Gi/q protein assessed as inositol phosphate accumulation at 1 uM after 2 hrs by anion exchange chromatography. The class given is functional, cell-based. Put shortly: as §3

Chain of Neuropeptide Y receptor type 4 (Homo sapiens) (P50391 whole entry): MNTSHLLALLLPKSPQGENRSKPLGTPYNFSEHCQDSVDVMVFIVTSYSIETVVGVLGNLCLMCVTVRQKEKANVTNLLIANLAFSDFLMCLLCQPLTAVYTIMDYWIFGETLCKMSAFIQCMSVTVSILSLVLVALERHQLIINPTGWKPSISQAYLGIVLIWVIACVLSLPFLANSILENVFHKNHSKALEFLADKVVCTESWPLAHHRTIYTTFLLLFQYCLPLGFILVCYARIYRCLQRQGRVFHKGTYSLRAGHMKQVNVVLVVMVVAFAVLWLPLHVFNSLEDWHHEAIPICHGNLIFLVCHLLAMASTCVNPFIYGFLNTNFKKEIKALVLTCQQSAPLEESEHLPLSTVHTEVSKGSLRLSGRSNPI

Turning to `CC(=O)N[C@@H](CC(C)C)C(=O)N[C@@H](CCCNC(=N)N)C(=O)N[C@@H](Cc1cnc[nH]1)C(=O)N[C@@H](Cc1ccc(O)cc1)C(=O)N[C@@H](CC(C)C)C(=O)N[C@@H](CC(N)=O)C(=O)N[C@@H](CC(C)C)C(=O)N[C@@H](CC(C)C)C(=O)N[C@H](C(=O)N[C@@H](CCCNC(=N)N)C(=O)N[C@@H](CCC(N)=O)C(=O)N[C@@H](CCCNC(=N)N)C(=O)N[C@@H](Cc1ccc(O)cc1)C(N)=O)[C@@H](C)O` (Ac-LRHYLNLLTRQRY-NH2), the result with Mus musculus [1], in the experiment with Mus musculus [2], in the experiment on Mus musculus [3] and in the experiment on Mus musculus [4] was inactive. Besides, the inhibition entry in the experiment on Mus musculus [5] is “inactive”.
As for `CC(=O)N[C@@H](CCCCNC(=O)CCNC(=O)[C@H](CCC(N)=O)NC(=O)[C@H](CC(C)C)NC(=O)[C@@H](Cc1c[nH]c2ccccc12)NC(=O)[C@H](Cc1ccccc1)NC(=O)[C@@H](Cc1cccc2ccccc12)NC(=O)[C@@H](N)CCCCN)C(=O)N[C@@H](CC(C)C)C(=O)N[C@@H](CCCNC(=N)N)C(=O)N[C@@H](Cc1cnc[nH]1)C(=O)N[C@@H](Cc1ccc(O)cc1)C(=O)N[C@@H](CC(C)C)C(=O)N[C@@H](CC(N)=O)C(=O)N[C@@H](CC(C)C)C(=O)N[C@@H](CC(C)C)C(=O)N[C@H](C(=O)N[C@@H](CCCNC(=N)N)C(=O)N[C@@H](CCC(N)=O)C(=O)N[C@@H](CCCNC(=N)N)C(=O)N[C@@H](Cc1ccc(O)cc1)C(N)=O)[C@@H](C)O`, the pEC50 (commonly −log10 of the EC50, conventionally taken in molar units) was 7.00 in experiment [6] and 8.77 in experiment [8]. Also, the Efficacy in [7] is 88%; in experiment [9] it was 86%; in [12] it was more than 66%; in [13], 46%; in experiment [14], more than 56%. Further, the figures for the pIC50 in [10] and in experiment [11] were 6.90 and 7.83, respectively.
In the case of `CC(=O)N[C@@H](CCCCNC(=O)CCCCCNC(=O)[C@H](CCC(N)=O)NC(=O)[C@H](CC(C)C)NC(=O)[C@@H](Cc1c[nH]c2ccccc12)NC(=O)[C@H](Cc1ccccc1)NC(=O)[C@@H](Cc1cccc2ccccc12)NC(=O)[C@@H](N)CCCCN)C(=O)N[C@@H](CC(C)C)C(=O)N[C@@H](CCCNC(=N)N)C(=O)N[C@@H](Cc1cnc[nH]1)C(=O)N[C@@H](Cc1ccc(O)cc1)C(=O)N[C@@H](CC(C)C)C(=O)N[C@@H](CC(N)=O)C(=O)N[C@@H](CC(C)C)C(=O)N[C@@H](CC(C)C)C(=O)N[C@H](C(=O)N[C@@H](CCCNC(=N)N)C(=O)N[C@@H](CCC(N)=O)C(=O)N[C@@H](CCCNC(=N)N)C(=O)N[C@@H](Cc1ccc(O)cc1)C(N)=O)[C@@H](C)O`, the pEC50 in [6] was 7.05; in [8] it was 8.41. For the same compound, the Efficacy is 85% in [7]; 84% in experiment [9]; more than 66% in [12]; 35% in [13]; more than 56% in experiment [14]. Also, the pIC50 (usually −log10 of the IC50, conventionally taken in molar units) was 7.11 in [10] and 8.05 in experiment [11].
